Assay results from ChEMBL document CHEMBL3352317, “Protective mechanisms of acacetin against D-galactosamine and lipopolysaccharide-induced fulminant hepatic failure in mice” (J Nat Prod, 2014).
The source made the active and inactive calls. The calls are words filed in the database; no cut-off is given here.

Tests used:
[1] = tested on: Mus musculus; assay: Hepatoprotective effect in GalN/LPS-induced ICR mouse FHF model assessed as serum ALT level at 25 mg/kg, ip administered 1 hr prior to GalN/LPS challenge measured after 6 hrs by spectrophotometry (reference value: 618.4 +/- 43.7 U/L); type: functional; conditions: route intraperitoneal
[2] = tested on: Mus musculus; assay: Effect on liver histology in GalN/LPS-induced ICR mouse FHF model assessed as inhibition of increase in inflammatory cell infiltration at 100 mg/kg, ip administered 1 hr prior to GalN/LPS challenge measured after 6 hrs by hematoxylin/eosin staining-based assay; type: functional, organism-based; design: dose 100 mg/kg
[3] = tested on: Hepatocyte; assay: Hepatoprotective effect in primary hepatocytes (unknown origin); type: functional, cell-based
[4] = tested on: Mus musculus; assay: Induction of autophagic flux in GalN/LPS-induced ICR mouse FHF model assessed as increase in Atg-5 protein expression at 100 mg/kg, ip administered 1 hr prior to GalN/LPS challenge measured after 6 hrs by Western blotting analysis relative to control; type: functional, organism-based; design: dose 100 mg/kg
Summary of the method: (§1)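 Livers from ICR mice given 100 mg/kg ip (5% DMSO−saline) 1 h before GalN 800 mg/kg/LPS 40 μg/kg, harvested at 6 h. Western blot: 20 μg liver homogenate protein (nuclear extracts for NF-κB), 10−17% SDS-PAGE, PVDF, blocked in 5% milk or BSA, primary antibody overnight at 4 °C, ECL detection; phospho versus total MAPKs; n = 8−10.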

[5] = tested on: Mus musculus; assay: Hepatoprotective effect in ip dosed GalN/LPS-induced ICR mouse FHF model assessed as survival rate administered 1 hr prior to GalN/LPS challenge measured up to 24 hrs; type: functional, organism-based
Summary of the method: (§2)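 Male 6-week-old ICR mice (24−26 g), fasted 18 h with water allowed. Vehicle (5% DMSO−saline) or drug suspended in it (25, 50, 100 mg/kg) given ip 1 h before ip GalN (800 mg/kg) plus LPS (40 μg/kg, E. coli O111:B4) in PBS. Survival was monitored over 24 h after the challenge. There were 10 mice per group.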

[6] = tested on: Mus musculus; assay: Hepatoprotective effect in GalN/LPS-induced ICR mouse FHF model assessed as survival rate at 100 mg/kg, ip administered 1 hr prior to GalN/LPS challenge measured after 24 hrs; type: functional; conditions: route intraperitoneal; summary of the method: as §2
[7] = tested on: Mus musculus; assay: Hepatoprotective effect in GalN/LPS-induced ICR mouse FHF model assessed as reduction in NF-kappaB protein expression at 100 mg/kg, ip administered 1 hr prior to GalN/LPS challenge measured after 6 hrs by Western blotting analysis relative to control; type: functional, organism-based; design: dose 100 mg/kg; summary of the method: as §1
[8] = tested on: Mus musculus; assay: Hepatoprotective effect in GalN/LPS-induced ICR mouse FHF model assessed as serum ALT level at 100 mg/kg, ip administered 1 hr prior to GalN/LPS challenge measured after 6 hrs by spectrophotometry (reference value: 618.4 +/- 43.7 U/L); type: functional; conditions: route intraperitoneal
[9] = tested on: Mus musculus; assay: Induction of autophagic flux in GalN/LPS-induced ICR mouse FHF model assessed as reduction in p62 level at 100 mg/kg, ip administered 1 hr prior to GalN/LPS challenge measured after 6 hrs by Western blotting analysis relative to control; type: functional, organism-based; design: dose 100 mg/kg; summary of the method: as §1
[10] = tested on: Mus musculus; assay: Effect on serum IL-6 level in ICR mouse at 100 mg/kg, ip by ELISA (reference value: 96.7 +/- 4.9 pg/ml); type: ADME, organism-based; design: dose 100 mg/kg, route intraperitoneal; conditions: in vivo
[11] = tested on: Mus musculus; assay: Induction of autophagic flux in GalN/LPS-induced ICR mouse FHF model assessed as […] in Beclin-1 protein expression at 100 mg/kg, ip administered 1 hr prior to GalN/LPS challenge measured after 6 hrs by Western blotting analysis relative to control; type: functional, organism-based; design: dose 100 mg/kg; summary of the method: as §1
[12] = tested on: Mus musculus; assay: Toxicity in ICR mouse at 100 mg/kg, ip; type: organism-based; design: dose 100 mg/kg, route intraperitoneal; conditions: in vivo
[13] = tested on: Mus musculus; assay: Effect on serum TNF-alpha level in ICR mouse at 100 mg/kg, ip by ELISA (reference value: 14.1 +/- 1.1 pg/ml); type: ADME, organism-based; design: dose 100 mg/kg, route intraperitoneal; conditions: in vivo
[14] = tested on: Mus musculus; assay: Hepatoprotective effect in GalN/LPS-induced ICR mouse FHF model assessed as serum TNF-alpha level at 100 mg/kg, ip administered 1 hr prior to GalN/LPS challenge measured after 6 hrs by ELISA (reference value: 605.8 +/- 96.8 pg/ml); type: functional; conditions: route intraperitoneal
[15] = tested on: Mus musculus; assay: Effect on liver histology in ICR mouse at 100 mg/kg, ip after 6 hr by hematoxylin/eosin staining-based assay; conditions: in vivo
[16] = tested on: Mus musculus; assay: Effect on liver histology in GalN/LPS-induced ICR mouse FHF model assessed as inhibition of multiple areas of portal inflammation at 100 mg/kg, ip administered 1 hr prior to GalN/LPS challenge measured after 6 hrs by hematoxylin/eosin staining-based assay; type: functional, organism-based; design: dose 100 mg/kg
[17] = tested on: Mus musculus; assay: Hepatoprotective effect in GalN/LPS-induced ICR mouse FHF model assessed as reduction in JNK phosphorylation at 100 mg/kg, ip administered 1 hr prior to GalN/LPS challenge measured after 6 hrs by Western blotting analysis relative to control; type: functional, organism-based; design: dose 100 mg/kg; summary of the method: as §1
[18] = tested on: Mus musculus; assay: Induction of autophagic flux in GalN/LPS-induced ICR mouse FHF model assessed as increase in autophagic vacuoles at 100 mg/kg, ip administered 1 hr prior to GalN/LPS challenge measured after 6 hrs by transmission electron microscopy relative to control; type: functional, organism-based; design: dose 100 mg/kg
Summary of the method: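 Mice given 100 mg/kg ip 1 h before GalN (800 mg/kg)/LPS (40 μg/kg); liver fixed at 6 h in 2.5% glutaraldehyde, 1% formaldehyde, 100 mM sodium phosphate pH 7.2; ultrathin 60−70 nm sections counterstained with uranyl acetate and lead citrate, autophagic vacuoles counted by transmission electron microscopy; n = 8−10.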

[19] = tested on: Mus musculus; assay: Induction of autophagic flux in GalN/LPS-induced ICR mouse FHF model assessed as increase in Atg-7 protein expression at 100 mg/kg, ip administered 1 hr prior to GalN/LPS challenge measured after 6 hrs by Western blotting analysis relative to control; type: functional, organism-based; design: dose 100 mg/kg; summary of the method: as §1
[20] = tested on: Mus musculus; assay: Effect on liver histology in GalN/LPS-induced ICR mouse FHF model assessed as inhibition of hepatocellular necrosis at 100 mg/kg, ip administered 1 hr prior to GalN/LPS challenge measured after 6 hrs by hematoxylin/eosin staining-based assay; type: functional, organism-based; design: dose 100 mg/kg
[21] = tested on: Mus musculus; assay: Effect serum ALT level in ICR mouse at 100 mg/kg, ip by spectrophotometry (reference value: 49.6 +/- 9.9 U/L); type: ADME, organism-based; design: dose 100 mg/kg, route intraperitoneal; conditions: in vivo
[22] = tested on: Mus musculus; assay: Hepatoprotective effect in GalN/LPS-induced ICR mouse FHF model assessed as serum ALT level at 50 mg/kg, ip administered 1 hr prior to GalN/LPS challenge measured after 6 hrs by spectrophotometry (reference value: 618.4 +/- 43.7 U/L); type: functional; conditions: route intraperitoneal
[23] = tested on: Mus musculus; assay: Induction of autophagic flux in GalN/LPS-induced ICR mouse FHF model assessed as increase in LC3-2 protein expression at 100 mg/kg, ip administered 1 hr prior to GalN/LPS challenge measured after 6 hrs by Western blotting analysis relative to control; type: functional, organism-based; design: dose 100 mg/kg; summary of the method: as §1
[24] = tested on: Mus musculus; assay: Hepatoprotective effect in GalN/LPS-induced ICR mouse FHF model assessed as reduction in TLR4 protein expression at 100 mg/kg, ip administered 1 hr prior to GalN/LPS challenge measured after 6 hrs by Western blotting analysis relative to control; type: functional, organism-based; design: dose 100 mg/kg; summary of the method: as §1
[25] = tested on: Mus musculus; assay: Hepatoprotective effect in GalN/LPS-induced ICR mouse FHF model assessed as serum TNF-alpha level at 100 mg/kg, ip administered 1 hr prior to GalN/LPS challenge measured after 6 hrs by ELISA (reference value: 78.9 +/- 14.9 pg/ml); type: functional; conditions: route intraperitoneal
[26] = tested on: Mus musculus; assay: Hepatoprotective effect in GalN/LPS-induced ICR mouse FHF model assessed as reduction in p38 phosphorylation at 100 mg/kg, ip administered 1 hr prior to GalN/LPS challenge measured after 6 hrs by Western blotting analysis relative to control; type: functional, organism-based; design: dose 100 mg/kg; summary of the method: as §1
[27] = tested on: Mus musculus; assay: Hepatoprotective effect in GalN/LPS-induced ICR mouse FHF model assessed as reduction in ERK phosphorylation at 100 mg/kg, ip administered 1 hr prior to GalN/LPS challenge measured after 6 hrs by Western blotting analysis relative to control; type: functional, organism-based; design: dose 100 mg/kg; summary of the method: as §1

Structure (SMILES): COc1ccc(-c2cc(=O)c3c(O)cc(O)cc3o2)cc1 [ACACETIN]
- Activity [1]: 520.1 U/L
- Activity [2]: Active
- Activity [3]: Active
- Activity [4]: Active
- Survival [5]: Dose-dependent effect
- survival at 100 mg/kg [6]: 80%
- Activity [7]: Active
- Activity [8]: 361.3 U/L
- Activity [9]: Active
- Activity [10]: 131 pg/mL
- Activity [11]: inactive
- Activity [12]: Non-toxic
- Activity [13]: 13.1 pg/mL
- Activity [14]: 27.4 pg/mL
- Activity [15]: Non-toxic
- Activity [16]: Active
- Activity [17]: Active
- Activity [18]: Active
- Activity [19]: Active
- Activity [20]: Active
- Activity [21]: 64.4 U/L
- Activity [22]: 395.6 U/L
- Activity [23]: Active
- Activity [24]: Active
- Activity [25]: 27.4 pg/mL
- Activity [26]: Active
- Activity [27]: Active
